Test results from ChEMBL document CHEMBL4680190, “Imidazo[2,1-b] [1,3,4]thiadiazoles with antiproliferative activity against primary and gemcitabine-resistant pancreatic cancer cells” (Eur J Med Chem, 2020).
Activity calls are given as the source filed them. The rule behind the calls is not given here.

Experiments:
[1] = Antiproliferative activity against human SUIT-2 cells assessed as reduction in cell growth incubated for 72 hrs by SRB assay; assay type: functional, cell-based; conditions: SUIT-2, 72 h
Method in brief: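 SUIT-2 cells seeded at 3 × 10³/well in triplicate and left 24 h at 37 °C. Cells were fixed with cold TCA, stained with 0.4% SRB in 1% acetic acid and dissolved in Tris pH 8.8. A490/A540 was read vs vehicle, corrected for day-0 OD. IC50 came from nonlinear curve fit; mean of three experiments.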

[2] = system: PANC-1; test: Antiproliferative activity against human Panc-1 cells assessed as reduction in cell growth incubated for 72 hrs by SRB assay; assay type: functional, cell-based; conditions: PANC-1, 72 h
Method in brief: (§1)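 Cells were seeded in triplicate at 3×10³/well (Panc-1, Panc-1R, PDAC-3) or 5×10³/well (Capan-1) and preincubated 24 h at 37 °C. Fixation was cold TCA, staining 0.4% SRB, solubilisation Tris pH 8.8, read at 490/540 nm. Growth was taken versus vehicle, day-0 corrected, and IC50 fitted nonlinearly; three independent experiments, mean ± SEM.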

[3] = system: CAPAN-1; test: Antiproliferative activity against human Capan-1 cells assessed as reduction in cell growth incubated for 72 hrs by SRB assay; assay type: functional, cell-based; conditions: CAPAN-1, 72 h; method in brief: as §1
[4] = Antiproliferative activity against gemicitabine-resistant human Panc-1R cells incubated for 72 hrs by SRB assay; assay type: functional, cell-based; conditions: PANC-1, 72 h; method in brief: as §1
[5] = Antiproliferative activity against human PDAC-3 cells assessed as inhibition of cell growth incubated for 72 hrs by SRB assay; assay type: functional, cell-based; conditions: PDAC-3, 72 h; method in brief: as §1
[6] = molecular target: Focal adhesion kinase 1 (Homo sapiens) (UniProt Q05397); test: Inhibition of PTK2 in human CAPAN-1 cells assessed as inhibition of PTK2 phosphorylation at Y397 residue at 5XIC50 incubated for 24 hrs by western blot analysis; assay type: cell-based
[7] = molecular target: Focal adhesion kinase 1 (Homo sapiens) (UniProt Q05397); test: Inhibition of PTK2 in human SUIT-2 cells assessed as inhibition of PTK2 phosphorylation at Y397 residue at 5XIC50 incubated for 24 hrs by western blot analysis; assay type: cell-based
[8] = molecular target: Focal adhesion kinase 1 (Homo sapiens) (UniProt Q05397); test: Inhibition of PTK2 in human Panc-1 cells assessed as inhibition of PTK2 phosphorylation at Y397 residue at 5XIC50 incubated for 24 hrs by western blot analysis; assay type: cell-based

Focal adhesion kinase 1 (Homo sapiens), sequence (Q05397 2-1052 limits assumed): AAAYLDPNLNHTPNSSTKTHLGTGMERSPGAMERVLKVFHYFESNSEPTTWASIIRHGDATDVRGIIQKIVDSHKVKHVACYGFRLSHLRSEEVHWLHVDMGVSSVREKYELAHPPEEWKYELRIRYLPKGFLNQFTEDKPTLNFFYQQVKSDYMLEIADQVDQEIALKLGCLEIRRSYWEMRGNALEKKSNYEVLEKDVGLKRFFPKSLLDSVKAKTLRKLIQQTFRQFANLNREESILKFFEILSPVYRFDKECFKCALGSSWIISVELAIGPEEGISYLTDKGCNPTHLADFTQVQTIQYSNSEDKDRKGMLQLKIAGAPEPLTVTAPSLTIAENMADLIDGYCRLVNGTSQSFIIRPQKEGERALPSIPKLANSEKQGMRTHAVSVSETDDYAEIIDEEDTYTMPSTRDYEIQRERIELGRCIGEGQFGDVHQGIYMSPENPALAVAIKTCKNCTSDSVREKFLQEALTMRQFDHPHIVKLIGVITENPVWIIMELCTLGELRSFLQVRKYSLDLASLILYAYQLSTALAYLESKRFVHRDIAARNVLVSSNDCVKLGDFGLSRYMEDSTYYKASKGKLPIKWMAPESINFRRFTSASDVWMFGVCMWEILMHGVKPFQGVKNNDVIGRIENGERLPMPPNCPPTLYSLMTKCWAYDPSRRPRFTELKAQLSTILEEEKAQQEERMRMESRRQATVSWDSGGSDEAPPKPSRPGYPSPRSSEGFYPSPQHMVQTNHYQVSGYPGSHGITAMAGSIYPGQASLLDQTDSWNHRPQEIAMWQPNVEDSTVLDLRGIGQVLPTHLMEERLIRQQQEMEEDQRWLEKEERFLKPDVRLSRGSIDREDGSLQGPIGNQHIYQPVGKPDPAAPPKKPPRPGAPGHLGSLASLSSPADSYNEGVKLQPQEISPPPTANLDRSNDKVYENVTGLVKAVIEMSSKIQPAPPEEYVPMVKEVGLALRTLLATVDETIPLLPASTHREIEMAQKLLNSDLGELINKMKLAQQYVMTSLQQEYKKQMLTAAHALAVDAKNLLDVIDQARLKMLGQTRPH

SMILES	IC50 [1] [µM]	IC50 [2] [µM]	IC50 [3] [µM]	IC50 [4] [µM]	IC50 [5] [µM]	inhibition [6]	inhibition [7]	inhibition [8]
O=Cc1c(-c2ccccc2)nc2sc(-c3c[nH]c4ccccc34)nn12	9.56	12.4	10.5					
COc1ccc(OC)c(-c2nc3sc(-c4cn(C)c5ccccc45)nn3c2C=O)c1	12.5	> 16	5.73					
O=c1[nH]cc(F)c(=O)[nH]1 [FLUOROURACIL]	0.91	4.3	0.47	4.5	0.56			
COc1ccc(OC)c(-c2nc3sc(-c4c[nH]c5ccc(Br)cc45)nn3c2C=O)c1	8.7	10.6	8.24					
COc1ccc(OC)c(-c2nc3sc(-c4c[nH]c5ccccc45)nn3c2C=O)c1	13	> 16	> 16					
O=Cc1c(-c2ccc(F)cc2)nc2sc(-c3c[nH]c4ccccc34)nn12	7.93	10.5	8.83					
Cn1cc(-c2nn3cc(-c4ccsc4)nc3s2)c2ccccc21						Active	Active	Active
c1ccc2c(-c3nn4cc(-c5ccsc5)nc4s3)c[nH]c2c1						Active	Active	Active
Nc1ccn([C@@H]2O[C@H](CO)[C@@H](O)C2(F)F)c(=O)n1 [GEMCITABINE]	0.01	0.15	0.02	> 10	0.03			
COc1cccc(-c2nc3sc(-c4c[nH]c5ccccc45)nn3c2C=O)c1	11.5	> 16	> 16					
